Measurements from different studies.
Compare with care: the assays were run in different laboratories.
Target: Mitogen-activated protein kinase 10 (MAPK10, Homo sapiens, UniProt P53779)

For `CCS(=O)(=O)c1cc2cc(C[C@@](O)(CC(C)(C)c3ccc(F)cc3C(N)=O)C(F)(F)F)[nH]c2cn1`, the remaining binding was 100% (cell-free assay; competition with immobilised ligand; 1 µM).
With `COc1cc(Cl)c(C(=O)N[C@@H](CN[C@H]2CC[C@@H](N)CC2)Cc2ccc(C#N)cc2)cc1-c1ccc(CN[C@H](C)c2ccc(C)cc2)o1` the remaining activity was 93% (enzyme activity; inhibitor; 1 µM).
With `CC/C(=N\NC(=O)NCc1cccc(O)c1)c1ccc(O)c(C)c1O` the inhibition was -5% (enzyme activity; inhibitor; 0.1 µM).
With `CC1=C(C#N)C(c2ccc3c(c2)c(NC(=O)c2ccccc2C)nn3C)C(C#N)=C(C)N1` the remaining binding was 100% (cell-free assay; competition with immobilised ligand; 1 µM).
The ΔTm of `Nc1ncnc2c1ncn2[C@@H]1O[C@H](COP(=O)(O)OP(=O)(O)OP(=O)(O)O)[C@@H](O)[C@H]1O` is reported as 2.73 °C (thermal stability; DSF; 200 µM).
The remaining activity of `COc1cc(Nc2cnc(C#N)c(O[C@H](C)CN(C)C)n2)ncc1-c1cnn(C)c1` is reported as 97% (enzyme activity; inhibitor; radiometric; 10 µM).
For `O=C(NC[C@@H]1[C@H]2CN(C(=O)OCc3cc(C(F)(F)F)cc(C(F)(F)F)c3)C[C@@H]12)c1ccc2[nH]nnc2c1`, the remaining binding was 90% (cell-free assay; competition with immobilised ligand; 1 µM).
With `Cc1ccc(NC(=O)c2ccc(C)c(C(F)(F)F)c2)cc1C#Cc1nn(C2CCC(O)CC2)c2ncnc(N)c12` (stereo not drawn) the remaining signal was 40% (cell-free assay; 10 µM).
With `Cc1cc(NC(=O)c2cccc3cc(-c4cccc5[nH]nc(N)c45)ccc23)ccc1F` the activity vs control was 102% (enzyme activity; inhibitor; 0.1 µM).
For `COc1cc(-c2cc(-c3ccc(N4CCNCC4)cc3)cnc2C)cc(OC)c1OC`, the inhibition was 3% (enzyme activity; inhibitor; 1 µM).
`FC(F)c1nc2ccccc2n1-c1nc(N2CCOCC2)nc(N2CCOCC2)n1` gave a remaining activity of 88% (enzyme activity; inhibitor; 10 µM).
With `CN(C)CC#Cc1ccc(OCCCc2sc(N3CCc4cccc(C(=O)Nc5nc6ccccc6s5)c4C3)nc2C(=O)O)c(F)c1` the remaining binding was 71% (cell-free assay; competition with immobilised ligand; 1 µM).
`CNC(=O)c1cc(Oc2ccc(NC(=O)Nc3ccc(Cl)c(C(F)(F)F)c3)cc2)ccn1` has an inhibition of 9% (enzyme activity; inhibitor; 0.3 µM).
For `O=C1Nc2ccc(Cl)cc2C1=Cc1cc(Cl)c(O)c(Cl)c1`, the remaining signal was 98.8% (cell-free assay; 0.5 µM).
`Cc1sc(C(=O)NC2COC2)cc1-n1cc(NC(=O)Nc2c(F)cccc2Cl)cn1` has a remaining activity of 10.5% (enzyme activity; inhibitor; 10 µM).
`COc1cc2ncnc(Nc3ccc(Oc4ccccc4)c(C)c3C)c2cc1OC` gave an inhibition of -1% (enzyme activity; inhibitor; 1 µM).
With `O=C(Nc1cccnn1)N1CCC(=Cc2cccc(Oc3ccc(C(F)(F)F)cn3)c2)CC1` the remaining binding was 100% (cell-free assay; competition with immobilised ligand; 1 µM).
For `CC(C)(C)c1nc(-c2cccc(NS(=O)(=O)c3c(F)cccc3F)c2F)c(-c2ccnc(N)n2)s1`, the remaining activity was 118% (enzyme activity; inhibitor; radiometric; 1 µM).
`C[C@@]1(Cc2ccc(C#N)cc2)C(=O)N(c2cc(Cl)cc(Cl)c2)c2ncc(C(=O)NC3(c4nc(C5CCC5)no4)CC3)n21` gave a remaining binding of 100% (cell-free assay; competition with immobilised ligand; 1 µM).
`Cc1ccc(C(=O)Nc2ccc(CN3CCN(C)CC3)c(C(F)(F)F)c2)cc1C#Cc1cnc2cccnn12` gave a remaining activity of 85% (enzyme activity; inhibitor; 23.5 nM).
The remaining binding of `CCC(=O)N[C@@H]1CC[C@H](C(=O)N(C)c2ccc(-c3nc4ccccc4o3)cc2)C1` is reported as 100% (cell-free assay; competition with immobilised ligand; 1 µM).
For `CCCS(=O)(=O)Nc1ccc(F)c(C(=O)c2c[nH]c3ncc(-c4ccc(Cl)cc4)cc23)c1F`, the inhibition was less than 10% (enzyme activity; inhibitor; 1 µM).
`Clc1ccc(Nc2nnc(Cc3ccncc3)c3ccccc23)cc1` has a remaining signal of 116% (cell-free assay; 0.5 µM).
The activity vs control of `FC(F)(F)Oc1cccc(-c2cnc3ccc(-c4ccncc4)nn23)c1` is reported as 81% (enzyme activity; inhibitor; radiometric; 5 µM).
